IC50 data for 38 compounds are collected here from ChEMBL document CHEMBL3091404, “Isoquinoline derivatives as potent CRTH2 antagonists: design, synthesis and SAR” (Bioorg Med Chem, 2013).

Assay [1] addresses T1, Prostaglandin D2 receptor 2 (Homo sapiens, UniProt Q9Y5Y4).
T1 sequence (Q9Y5Y4 whole entry): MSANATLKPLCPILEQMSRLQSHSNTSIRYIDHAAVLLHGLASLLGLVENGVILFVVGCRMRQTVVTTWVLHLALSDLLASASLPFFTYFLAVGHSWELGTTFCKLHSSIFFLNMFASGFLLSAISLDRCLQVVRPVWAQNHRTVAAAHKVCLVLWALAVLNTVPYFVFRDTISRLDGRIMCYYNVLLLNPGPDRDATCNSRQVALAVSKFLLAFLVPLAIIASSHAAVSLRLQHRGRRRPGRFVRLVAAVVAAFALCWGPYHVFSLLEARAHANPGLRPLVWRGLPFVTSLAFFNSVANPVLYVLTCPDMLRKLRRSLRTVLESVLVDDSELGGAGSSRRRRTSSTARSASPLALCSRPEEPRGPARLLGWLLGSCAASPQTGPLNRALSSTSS
The assay is described as follows: Antagonist activity at human CRTH2 transfected in human KB8 cells assessed as inhibition of PGD2-induced increase in intracellular Ca2+ by fluo-4AM dye-based assay. It counts as functional, cell-based. The method, boiled down:
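Cells loaded with 1 µM Fluo-4 AM for 30 min at 37 °C in the dark, washed, resuspended in HBSS with 10 mM HEPES pH 7.3 and 1 mM CaCl₂ (2 × 10⁵ cells/100 µl). Compound added with 100 nM PGD₂; [Ca²⁺]i rise read on FDSS6000. IC₅₀ from ten-point half-log concentration–response curves, mean of two or more independent experiments.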

The nature of assay [2]: Antagonist activity at CRTH2 in human TH2 cells assessed as inhibition of PGD2-induced chemotaxis after 1 hr by hemocytometry.
Assay [3] addresses T1, Prostaglandin D2 receptor 2. The assay is described as follows: Displacement of [3H]PGD2 from human CRTH2 transfected in CHO cells by liquid scintillation counting analysis. The assay is classed as cell-based. The method, boiled down:
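Transfected cells washed and suspended in HBSS with 10 mM HEPES pH 7.3 (2 × 10⁵ cells/100 µl), incubated with 5 nM ³H-PGD₂ for 60 min on ice. Vacuum filtration through GF/C glass fiber filters, four washes with ice-cold PBS containing 0.1% BSA. IC₅₀ from ten-point half-log concentration–response curves, mean of two or more independent experiments.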
On the technique in general: In a radioligand displacement assay an active substance lowers the binding of a labelled ligand.

Bounds are passed on as bounds.

`O=C(O)Cc1cnc(C(=O)c2ccc(NC(=O)C3CCCCC3)cc2)c2ccccc12`: in assay [1], the IC50 (in general, the point on the concentration scale where inhibition reaches its midpoint) came out at 270 nM.
With `O=C(O)Cc1cnc(C(=O)c2ccc(NC(=O)c3ccc4ccccc4c3)cc2)c2ccccc12`, the IC50 in assay [1] is 10 nM.
The same measure, in the same setting: under `O=C(O)Cc1cnc(C(=O)c2ccc(NC(=O)c3cc4ccccc4[nH]3)cc2)c2ccccc12` stands 4.2 nM; under `O=C(O)Cc1cnc(C(=O)c2ccc(NC(=O)c3ccncc3)cc2)c2ccccc12`, greater than 1000 nM; under `O=C(O)Cc1cnc(C(=O)c2ccc(NC(=O)c3cccc(Cl)c3)cc2)c2ccccc12`, 9.7 nM.
The same measure, in the same setting: next, `O=C(O)Cc1cnc(C(=O)c2ccc(NC(=O)c3ccc(Cl)cc3)cc2)c2ccccc12`: 9.1 nM.
Regarding `O=C(O)Cc1cnc(C(=O)c2ccc(NC(=O)c3ccccc3Cl)cc2)c2ccccc12`, in assay [1], the IC50 was greater than 1000 nM.
With `COc1ccc(C(=O)Nc2ccc(C(=O)c3ncc(CC(=O)O)c4ccccc34)cc2)cc1`, the IC50 in assay [1] worked out at 17 nM.
For the compound `O=C(O)Cc1cnc(C(=O)c2ccc(NC(=O)c3ccc(Cl)c(Cl)c3)cc2)c2ccccc12`, the values for the IC50 in assay [1] and in assay [2] were 13 nM and 23 nM, respectively.
As for `O=C(O)Cc1cnc(C(=O)c2ccc(NC(=O)CCc3ccc(Cl)c(Cl)c3)cc2)c2ccccc12`, the concentration for half-maximal inhibition (IC50) in assay [1] came to 18 nM.
`O=C(O)Cc1cnc(C(=O)c2ccc(NCc3ccc(Cl)c(Cl)c3)cc2)c2ccccc12`: in assay [1], the IC50 was found to be 43 nM.
On the same count and under the same terms, next, `O=C(O)Cc1cnc(C(=O)c2ccc(C(=O)Nc3ccc(Cl)c(Cl)c3)cc2)c2ccccc12`: 13 nM; `O=C(O)Cc1cnc(C(=O)c2ccc(C(=O)NCCc3ccc(Cl)cc3)cc2)c2ccccc12`: 12 nM.
Still for that read-out and setting: under `CC(C)(C(=O)O)c1cnc(C(=O)c2ccc(C(=O)NCCc3ccc(Cl)cc3)cc2)c2ccccc12` stands greater than 1000 nM; under `O=C(O)COc1cnc(C(=O)c2ccc(C(=O)NCCc3ccc(Cl)cc3)cc2)c2ccccc12`, 100 nM.
With `O=C(O)Cc1cnc(C(=O)c2ccc(NC(=O)OCc3ccc(Cl)c(Cl)c3)cc2)c2ccccc12`, the figures for the IC50 in assay [1] and in assay [3] were 5.2 nM and 6.7 nM, respectively.
With `O=C(O)Cc1cnc(C(=O)c2ccc(C(=O)Nc3ccc(Cl)cc3)cc2)c2ccccc12`, the IC50 was determined as 38 nM in assay [1] and 8.2 nM in assay [3].
For `O=C(O)Cc1cnc(C(=O)c2ccc(C(=O)NCCc3ccc(Cl)c(Cl)c3)cc2)c2ccccc12`, the IC50 in assay [1] is 18 nM; in assay [3], 3.7 nM.
Turning to `O=C(O)Cc1cnc(C(=O)c2ccc(OCCc3ccc(Cl)cc3)cc2)c2ccccc12`, the IC50 was determined as 130 nM in assay [1] and 12 nM in assay [3].
Taken in the same sequence, the figures for `O=C(O)Cc1cnc(C(=O)c2ccc(OCCCc3ccc(Cl)cc3)cc2)c2ccccc12` were 85 nM and 11 nM.
Taken in the same sequence, the figures for `Cc1ccc(C(=O)Nc2ccc(C(=O)c3ncc(CC(=O)O)c4ccccc34)cc2)cc1` were 18 nM and 5.2 nM.
`O=C(O)Cc1cnc(C(=O)c2ccc(NC(=O)c3ccc(OC(F)(F)F)cc3)cc2)c2ccccc12`: the half-inhibitory concentration (IC50) in assay [1] was 8.7 nM; in assay [3], 11 nM.
Take `N#Cc1ccc(C(=O)Nc2ccc(C(=O)c3ncc(CC(=O)O)c4ccccc34)cc2)cc1`: the IC50 in assay [1] was greater than 1000 nM; in assay [3] it was 7.8 nM.
`O=C(O)Cc1cnc(C(=O)c2ccc(NC(=O)c3ccc([N+](=O)[O-])cc3)cc2)c2ccccc12`: the IC50 in assay [1] is 28 nM; in assay [3] it was 9.9 nM.
For `CN(C)c1ccc(C(=O)Nc2ccc(C(=O)c3ncc(CC(=O)O)c4ccccc34)cc2)cc1` the same measures were 13 nM and 6.2 nM.
Taken in the same sequence, the figures for `O=C(O)Cc1cnc(C(=O)c2ccc(NC(=O)c3ccc(-c4ccccc4)cc3)cc2)c2ccccc12` were 14 nM and 18 nM.
Taken in the same sequence, the figures for `O=C(O)Cc1cnc(C(=O)c2ccc(NC(=O)c3ccc(Oc4ccccc4)cc3)cc2)c2ccccc12` were 120 nM and 14 nM.
Take `O=C(O)Cc1cnc(C(=O)c2ccc(NC(=O)Cc3ccc(Cl)c(Cl)c3)cc2)c2ccccc12`: the values for the IC50 in assay [1] and in assay [3] were 30 nM and 15 nM, respectively.
As to `O=C(O)Cc1cnc(C(=O)c2ccc(NC(=O)Nc3ccc(Cl)c(Cl)c3)cc2)c2ccccc12`, the IC50 in assay [1] worked out at 36 nM; in assay [3] it was 13 nM.
Turning to `O=C(O)Cc1cnc(C(=O)c2ccc(NC(=O)CC3CCCCC3)cc2)c2ccccc12`, the IC50 in assay [1] was 220 nM; in assay [3] it was 20 nM.
Taken in the same sequence, the figures for `O=C(O)Cc1cnc(C(=O)c2ccc(NC(=O)CC34CC5CC(CC(C5)C3)C4)cc2)c2ccccc12` were 97 nM and 21 nM.
For the compound `O=C(O)Cc1cnc(C(=O)c2ccc(NC(=O)C3CCOCC3)cc2)c2ccccc12`, the results for the IC50 in assay [1] and in assay [3] were greater than 1000 nM and 400 nM, respectively.
In the case of `O=C(O)Cc1cnc(C(=O)c2ccc(NC(=O)c3cccc4ccccc34)cc2)c2ccccc12`, the IC50 in assay [1] stood at 350 nM; in assay [3], 31 nM.
Taken in the same sequence, the figures for `O=C(O)Cc1cnc(C(=O)c2ccc(NC(=O)c3cc4ccccc4o3)cc2)c2ccccc12` were 7.4 nM and 3.8 nM.
As to `O=C(O)Cc1cnc(C(=O)c2ccc(NC(=O)c3ccccn3)cc2)c2ccccc12`, the IC50 in assay [3] is 48 nM.
Regarding `O=C(O)Cc1cnc(C(=O)c2ccc(NC(=O)c3cccnn3)cc2)c2ccccc12`, the IC50 in assay [1] was greater than 1000 nM; in assay [3], 322 nM.
Taken in the same sequence, the figures for `O=C(O)Cc1cnc(C(=O)c2ccc(NC(=O)c3cscn3)cc2)c2ccccc12` were greater than 1000 nM and 67 nM.
Turning to `O=C(O)Cc1cnc(C(=O)c2ccc(NC(=O)C3CC3)cc2)c2ccccc12`, in assay [3], the IC50 was found to be 50 nM.
